ChEMBL document CHEMBL1795208 (J Med Chem, 2011)

What was measured:
Format in all cases: functional, cell-based
SK-BR-3 = experiment: Antiproliferative activity against human SKBR3 cells expressing HER2 after 72 hrs by MTS/PMS assay; details: SK-BR-3, 72 h
Procedure, shortened: (§1)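 Cells kept in Advanced DMEM/F12 (1:1) with non-essential amino acids, 2 mM L-glutamine, penicillin, streptomycin and 10% FBS at 37 °C, 5% CO2. Seeded at 2000/well, attached overnight. Compound added in DMSO across a concentration range (1% DMSO final) for 72 h. Viable cells read by MTS/PMS and normalized to 1% DMSO controls (100%). IC50 taken from separate triplicate experiments.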

MCF7 = experiment: Antiproliferative activity against human MCF7 cells expressing estrogen receptor after 72 hrs by MTS/PMS assay; details: MCF7, 72 h; procedure, shortened: as §1
[1] = Antiproliferative activity against human androgen-dependent LNCaP-LN3 cells after 72 hrs by MTS/PMS assay; details: LNCaP-LN3, 72 h; procedure, shortened: as §1
[2] = Antiproliferative activity against human androgen-independent PC3MM2 cells after 72 hrs by MTS/PMS assay; details: PC3MM2, 72 h; procedure, shortened: as §1

Row | IC50 (SK-BR-3) [µM] | IC50 (MCF7) [µM] | SMILES | IC50 [1] [µM] | IC50 [2] [µM]
1 | 10.8 | 9.18 | COc1cccc(-c2cc(C(=O)Nc3cc4ccc(OC5CN(C(C)=O)C[C@@H](O)[C@H]5O)c(C)c4oc3=O)ccc2OC)c1 (stereo not given in full) | 0.71 | 2.22
2 | 3.92 | 1.85 | COc1cccc(-c2cc(C(=O)Nc3cc4ccc(OC5CN(C)C[C@@H](O)[C@H]5O)c(C)c4oc3=O)ccc2OC)c1 (stereo not given in full) | 0.59 | 2.99
3 | 5.72 | 1.5 | COc1cccc(-c2cc(C(=O)Nc3cc4cc(OC)c(OC(C)=O)c(C)c4oc3=O)ccc2OC)c1 | 1.05 | 1.69
4 | 1.77 | 3.08 | COc1cccc(-c2cc(C(=O)Nc3cc4ccc(OCCN(C)C)c(OC)c4oc3=O)ccc2OC)c1 | 5.22 | 6.2
5 | 9.45 | 3.37 | COc1cccc(-c2cc(C(=O)Nc3cc4cc(OC)c(O[C@@H]5O[C@H](CO)C[C@@H](O)[C@H]5O)c(C)c4oc3=O)ccc2OC)c1 | 4.66 | 5.9
6 | > 100 | > 100 | COc1cccc(-c2cc(C(=O)Nc3cc4cc(OC)c(OS(C)(=O)=O)c(C)c4oc3=O)ccc2OC)c1 | > 100 | 
7 | 1.42 | 1.29 | COc1cccc(-c2cc(C(=O)Nc3cc4cc(OC)c(OCCN(C)C)c(C)c4oc3=O)ccc2OC)c1 | 6.28 | 4.87
8 | 1.5 | 1.41 | COc1c(OCCCN(C)C)ccc2cc(NC(=O)c3cc4ccccc4[nH]3)c(=O)oc12 | 4.71 | 8.95
9 | > 100 | > 100 | COc1cccc(-c2cc(C(=O)Nc3cc4ccc(OS(=O)(=O)c5ccc(C)cc5)c(C)c4oc3=O)ccc2OC)c1 | 0.58 | > 100
10 | 9.45 | 3.37 | COc1cccc(-c2cc(C(=O)Nc3cc4cc(OC)c(O[C@@H]5OC[C@@H](O)[C@H]5O)c(C)c4oc3=O)ccc2OC)c1 | 4.72 | 9.56
11 | 6.83 | 6.29 | COc1cccc(-c2cc(C(=O)Nc3cc4cc(OC)c(OC(N)=O)c(C)c4oc3=O)ccc2OC)c1 | 3.55 | 2.62
12 | 1.34 | 1.51 | COc1cccc(-c2cc(C(=O)Nc3cc4ccc(OC5CCN(C)CC5)c(C)c4oc3=O)ccc2OC)c1 | 4.12 | 3.13
13 | 3.15 | 6.23 | CNCCOc1c(OC)cc2cc(NC(=O)c3ccc(OC)c(-c4cccc(OC)c4)c3)c(=O)oc2c1C | > 100 | 11.8
14 | 20.5 | 8.62 | COc1cccc(-c2cc(C(=O)Nc3cc4ccc(OC(C)=O)c(OC)c4oc3=O)ccc2OC)c1 | 14.6 | 19.3
15 | > 100 | > 100 | COc1cccc(-c2cc(C(=O)Nc3cc4ccc(OS(C)(=O)=O)c(OC)c4oc3=O)ccc2OC)c1 | 0.87 | 
16 | 8.75 | 95.8 | COc1cccc(-c2cc(C(=O)Nc3cc4ccc(O[C@H]5C[C@H](O)CCO5)c(OC)c4oc3=O)ccc2OC)c1 | 11.5 | 

Row | IC50 (SK-BR-3) [µM] | IC50 (MCF7) [µM] | SMILES | IC50 [1] [µM] | IC50 [2] [µM]
17 | 3.02 | 1.16 | COc1cccc(-c2cc(C(=O)Nc3cc4ccc(OC(N)=O)c(C)c4oc3=O)ccc2OC)c1 | 2.61 | 6.37
18 | 9.28 | 11.2 | COc1cccc(-c2cc(C(=O)Nc3cc4ccc(O[C@@H]5C[C@H](O)CCO5)c(C)c4oc3=O)ccc2OC)c1 | 8.56 | 
19 | 7.18 | 9.5 | COc1cccc(-c2cc(C(=O)Nc3cc4cc(OC)c(O[C@@H]5OCC[C@@H](O)[C@H]5O)c(C)c4oc3=O)ccc2OC)c1 | 12.8 | 24
20 | > 50 | > 50 | COc1cccc(-c2cc(C(=O)Nc3cc4ccc(OCC(O)CO)c(OC)c4oc3=O)ccc2OC)c1 (stereo not given) | 0.96 | 1.66
21 | 2.58 | 1.86 | COc1c(OC2CCN(C)CC2)ccc2cc(NC(=O)c3cc4ccccc4[nH]3)c(=O)oc12 | 12.6 | 7.93
22 | 1.46 | 17.5 | COc1cccc(-c2cc(C(=O)Nc3cc4ccc(O[C@@H]5OCC[C@@H](O)[C@H]5O)c(OC)c4oc3=O)ccc2OC)c1 | 2.29 | 10.7
23 | 13.9 | 9 | COc1cccc(-c2cc(C(=O)Nc3cc4ccc(OC5OC(C)(C)[C@H](OC)[C@@H](O)[C@H]5O)c(OC)c4oc3=O)ccc2OC)c1 (stereo not given in full) | 0.11 | 1.44
24 | 76.8 | 5.56 | COc1cccc(-c2cc(C(=O)Nc3cc4ccc(OC(N)=O)c(OC)c4oc3=O)ccc2OC)c1 | 4.83 | > 100
25 | 58.8 | > 100 | COc1cccc(-c2cc(C(=O)Nc3cc4cc(OC)c(OC5OC(C)(C)[C@H](OC)[C@@H](O)[C@H]5O)c(C)c4oc3=O)ccc2OC)c1 (stereo not given in full) | 26.6 | > 100
26 | 0.49 | 0.7 | COc1cccc(-c2cc(C(=O)Nc3cc4cc(OC)c(OCCCN(C)C)c(C)c4oc3=O)ccc2OC)c1 | 4.71 | 5.4
27 | 0.91 | 1.53 | COc1cccc(-c2cc(C(=O)Nc3cc4ccc(OCCCN(C)C)c(OC)c4oc3=O)ccc2OC)c1 | 8.03 | 4.08
28 | > 100 | > 100 | COc1cccc(-c2cc(C(=O)Nc3cc4ccc(OS(=O)(=O)c5ccc(C)cc5)c(OC)c4oc3=O)ccc2OC)c1 | 0.11 | 
29 | 12.5 | 64.5 | COc1cccc(-c2cc(C(=O)Nc3cc4cc(OC)c(O[C@H]5OCC[C@@H](O)[C@H]5O)c(C)c4oc3=O)ccc2OC)c1 | 14.9 | 25.4
30 | > 100 | > 100 | COc1cccc(-c2cc(C(=O)Nc3cc4ccc(O[C@H]5OCC[C@H]5O)c(C)c4oc3=O)ccc2OC)c1 | 5.34 | 
31 | 0.78 | 2.14 | COc1c(OCCCN(C)C)ccc2cc(NC(=O)c3ccc(OC(C)=O)c(CC=C(C)C)c3)c(=O)oc12 |  | 4.59
32 | > 50 | > 50 | COc1cccc(-c2cc(C(=O)Nc3cc4ccc(OCC(O)CO)c(C)c4oc3=O)ccc2OC)c1 (stereo not given) |  | 0.19

Row | SMILES | IC50 (SK-BR-3) [µM] | IC50 (MCF7) [µM] | IC50 [1] [µM] | IC50 [2] [µM]
33 | COc1cccc(-c2cc(C(=O)Nc3cc4ccc(OC(=O)N(C)C)c(OC)c4oc3=O)ccc2OC)c1 | > 100 | > 100 | 15.7 | 11.6
34 | CNC(=O)Oc1c(OC)cc2cc(NC(=O)c3ccc(OC)c(-c4cccc(OC)c4)c3)c(=O)oc2c1C | 1.53 | 7.78 | 4.77 | 3.13
35 | COc1cccc(-c2cc(C(=O)Nc3cc4cc(OC)c(OP(=O)(OC)OC)c(C)c4oc3=O)ccc2OC)c1 | 26.5 | 24.2 | 1.36 | 31.3
36 | COc1cccc(-c2cc(C(=O)Nc3cc4ccc(OP(=O)(OC)OC)c(C)c4oc3=O)ccc2OC)c1 | > 100 | > 100 | 3.65 | > 100
37 | CNC(=O)Oc1ccc2cc(NC(=O)c3ccc(OC)c(-c4cccc(OC)c4)c3)c(=O)oc2c1OC | > 100 | 6.54 | 2.37 | 1.68
